Consider two compounds from ChEMBL document CHEMBL1132694, “Discovery and structure-activity relationships of imidazole-containing tetrahydrobenzodiazepine inhibitors of farnesyltransferase” (J Med Chem, 1999).

For assay [1], the target named is T1, Protein farnesyltransferase (Homo sapiens, UniProt P49354+P49356). In words: Phenotypic reversion of H-Ras transformed NIH3T3 cells at 1.25/5 uM. It is filed as functional, cell-based. Particulars: Mus musculus.
Assay [2] deals with T1, Protein farnesyltransferase. Nature of the assay: Inhibition of human purified recombinant farnesyltransferase (hFT) at 15 uM. It is filed as protein-complex assay.
The target is the same in assay [3]. Nature of the assay: Phenotypic reversion of H-Ras transformed NIH3T3 cells at 5 uM. It is filed as functional, cell-based. Particulars: Mus musculus.
Assay [4] has the same target. Nature of the assay: Phenotypic reversion of H-Ras transformed NIH3T3 cells at 1.25 uM. It is filed as functional, cell-based. Particulars: Mus musculus.
In assay [5] the test system is Rat1. In words: Inhibition of anchorage independent growth of H-Ras transformed Rat-1 cells. Type of assay: functional, cell-based.
Assay [6] relates to Mus musculus. In words: In vivo antitumor activity against Rat-1 tumors in mice at 10 mg/kg. Type of assay: functional. A digest of the protocol:
(§1)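 Female athymic Balb/c-background mice (18-22 g) were implanted ip with 1 × 10^6 in vitro-propagated H-Ras-transformed Rat-1 fibroblasts. Dosing was ip, once daily for 7 days from day 1, with compound in 10% ethanol/sterile water given within 1 h of dissolution. Groups were typically 6 treated and 8 control mice. Read-out was median survival as %T/C, with ≥125% counted active (Gehan's generalized Wilcoxon test).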

For assay [7], the system named is Mus musculus. In words: In vivo antitumor activity against Rat-1 tumors in mice at 30 mg/kg. Type of assay: functional. A digest of the protocol: as §1

The structures appear in SMILES notation.

The term inhibition denotes how much of the control response was suppressed. `O=C(OCc1ccccc1)N1CCN(Cc2c[nH]cn2)c2ccc(-c3ccccc3)cc2C1`: the Reversion activity in assay [1] and in assay [3] was 0% throughout. Further, the inhibition in assay [2] worked out at 55%.

One may read the EC50 as the midpoint of the concentration-response curve. Higher therefore signals lower potency in that assay. One may read the T/C as the result in the treated group divided by that in the control group, in per cent. As for `O=C(c1cccc2ccccc12)N1CCN(Cc2c[nH]cn2)c2ccc(-c3ccccc3)cc2C1`, the Reversion activity was found to be 0% in assay [4] and 90% in assay [3]. Also, in assay [5], the EC50 is 1600 nM. Moreover, the results for the T/C in assay [6] and in assay [7] were 136% and 96%, respectively.
